The values that follow come from ChEMBL document CHEMBL1156265, “Furo[2,3-b]pyridine-based cannabinoid-1 receptor inverse agonists: synthesis and biological evaluation. Part 1” (Bioorg Med Chem Lett, 2010).

The subject of series [1] is Rattus norvegicus. Put plainly: Reduction of body weight in DIO rat assessed as weight change at 0.3 mg/kg, po after 18 hrs. The class given is functional. The method, boiled down:
(§1)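 Acute study in diet-induced obese rats. A single oral dose was given and rats were monitored for 18 h. Food intake suppression and body weight change were measured relative to vehicle-treated controls.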

The nature of series [2]: Drug level in rat brain at 1 mg/kg, iv after 4 hrs. The class given is ADME, organism-based. Details: dose 1 mg/kg, route intravenous. To be noted: read-out: Drug uptake.
The subject of series [3] is Rattus norvegicus. The series is described as follows: Suppression of food intake in DIO rat at 0.1 mg/kg, po relative to control. The class given is functional. The method, boiled down:
as §1

For another series, the target named is Cannabinoid receptor 2 (Homo sapiens, UniProt P34972). Put plainly: Inhibition of human CB2 receptor.
Chain of Cannabinoid receptor 2 (P34972 whole entry): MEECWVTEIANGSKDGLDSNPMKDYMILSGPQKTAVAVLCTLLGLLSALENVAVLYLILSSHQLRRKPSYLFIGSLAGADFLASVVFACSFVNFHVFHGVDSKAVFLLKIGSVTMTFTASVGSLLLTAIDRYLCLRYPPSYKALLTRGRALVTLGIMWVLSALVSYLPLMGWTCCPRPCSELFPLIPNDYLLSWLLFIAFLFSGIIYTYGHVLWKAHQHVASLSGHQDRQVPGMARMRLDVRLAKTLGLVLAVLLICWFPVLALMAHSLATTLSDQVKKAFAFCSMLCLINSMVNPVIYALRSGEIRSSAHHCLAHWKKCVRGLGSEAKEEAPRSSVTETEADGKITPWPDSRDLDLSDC
Series [4] deals with Rattus norvegicus. Put plainly: Reduction of body weight in DIO rat assessed as weight change at 0.1 mg/kg, po after 18 hrs. It counts as functional. In a few lines: as §1
Series [5] in a line: Bioavailability in rat. It counts as ADME, organism-based. Conditions: in vivo.
Series [6] deals with Rattus norvegicus. Put plainly: Suppression of food intake in DIO rat at 0.3 mg/kg, po relative to control. The class given is functional. The method, boiled down: as §1
Series [7] is described as follows: Ratio of drug level in brain to plasma in rat at 1 mg/kg, iv after 4 hrs. It counts as ADME, organism-based. Also noted: dose 1 mg/kg, route intravenous.
The target of the next series is Cannabinoid receptor 1 (Homo sapiens, UniProt P21554). The series is described as follows: Inhibition of human CB1 receptor.
Chain of Cannabinoid receptor 1 (P21554 whole entry): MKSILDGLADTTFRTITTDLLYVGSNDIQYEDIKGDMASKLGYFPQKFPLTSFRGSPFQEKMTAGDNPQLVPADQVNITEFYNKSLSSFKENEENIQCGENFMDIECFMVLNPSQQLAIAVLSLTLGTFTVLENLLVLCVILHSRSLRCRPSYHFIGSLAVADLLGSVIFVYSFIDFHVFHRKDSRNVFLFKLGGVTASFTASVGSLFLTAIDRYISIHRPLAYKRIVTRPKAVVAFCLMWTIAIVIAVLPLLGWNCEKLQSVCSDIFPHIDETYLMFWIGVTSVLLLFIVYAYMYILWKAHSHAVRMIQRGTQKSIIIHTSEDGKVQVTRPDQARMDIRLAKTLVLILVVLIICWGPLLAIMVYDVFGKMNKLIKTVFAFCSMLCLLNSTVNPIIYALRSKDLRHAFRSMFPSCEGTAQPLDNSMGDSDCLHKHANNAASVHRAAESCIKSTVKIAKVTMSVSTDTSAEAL
Series [8] can be described thus: Plasma clearance in rat. It counts as ADME, organism-based.
Series [9] in a line: Bioavailability in dog. It counts as ADME, organism-based, Canis lupus familiaris. Conditions: in vivo. In a few lines:
(§2)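 PK in dog and rhesus macaque. Bioavailability, plasma clearance (mL/min/kg) and terminal half-life derived from plasma drug levels.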

Series [10] in a line: Half life in rat. It counts as ADME, organism-based. Conditions: in vivo.
Series [11] is described as follows: Half life in rhesus monkey. Conditions: in vivo. The class given is ADME, organism-based, Macaca mulatta. The method, boiled down:
as §2

The nature of series [12]: Bioavailability in rhesus monkey. The class given is ADME, organism-based, Macaca mulatta. Conditions: in vivo. The method, boiled down:
as §2

The nature of series [13]: Plasma clearance in rhesus monkey. It counts as ADME, organism-based, Macaca mulatta. The method, boiled down: as §2
Series [14] is described as follows: Drug level in rat plasma at 1 mg/kg, iv after 4 hrs. The class given is ADME, organism-based. Also noted: dose 1 mg/kg, route intravenous. Conditions: read-out: Drug uptake.
Series [15] in a line: Plasma clearance in dog. The class given is ADME, organism-based, Canis lupus familiaris. In a few lines:
as §2

Series [16] in a line: Half life in dog. The class given is ADME, organism-based, Canis lupus familiaris. Conditions: in vivo. The method, boiled down:
as §2

Series [17] concerns Rattus norvegicus. The series is described as follows: Reduction of body weight in rat at 1 mg/kg, po after 13 days relative to control. The class given is functional. Also noted: scale not given: the % may be the effect or the level left. In a few lines:
(§3)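 Chronic study in diet-induced obese rats with daily oral dosing at 1 mg/kg (for some compounds 0.1 and 0.3 mg/kg as well). Body weight change and cumulative food intake suppression were measured relative to vehicle. The 14-day study ended 18 h after the day-14 dose; one study ended on day 13.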

Series [18] relates to Rattus norvegicus. The series is described as follows: Suppression of cumulative food intake in rat at 1 mg/kg, po after 13 days relative to control. The class given is functional. In a few lines:
as §3

For series [19], the system named is Rattus norvegicus. The series is described as follows: Reduction of body weight in DIO rat assessed as weight change at 1 mg/kg, po daily measured 18 hrs post dose on day 13. The class given is functional. Details: scale not given: the % may be the effect or the level left. In a few lines:
as §3

One may read the IC50 as the concentration needed to halve the response being measured. As usually defined, the bioavailability is the share of a dose that reaches the circulation, judged against a reference dose that is usually intravenous. In general, Kp refers to tissue or fluid exposure divided by exposure in the circulation. A word on the clearance: it is the volume of plasma or blood freed of the substance per unit of time. In general, half-life refers to how long it takes for the measured level to halve. Turning to `CC(=O)Nc1c(C(=O)C(C)(C)O)oc2nc(-c3ccccc3Cl)c(-c3ccc(Cl)cc3)cc12`, the Activity in the series on Rattus norvegicus [1] was -1 g; in the series with Rattus norvegicus [3] it was 28%; in the series with Rattus norvegicus [4] it was -1 g; with Rattus norvegicus [6], 41%. The concentration at 4 h was 56 nM in series [2] and 72 nM in series [14]. The IC50 against Cannabinoid receptor 2 was found to be 5.4 µM; against Cannabinoid receptor 1 it was 5.4 nM. The values for the bioavailability in series [5], in [9] and in series [12] were 61%, 87% and 100%, respectively. In addition, in series [7], the Kp at 4 h was 0.77. Besides, the clearance in series [8] worked out at 16 mL/min/kg; in series [13] it was 2.8 mL/min/kg; in series [15], 5 mL/min/kg. The half-life in series [10] was 288 min; in series [11], 2700 min; in series [16], 1560 min.
Turning to `C[C@H](NC(=O)C(C)(C)Oc1ccc(C(F)(F)F)cn1)[C@@H](Cc1ccc(Cl)cc1)c1cccc(C#N)c1` [TARANABANT], the Activity is 6% with Rattus norvegicus [17], 21% with Rattus norvegicus [18] and 6% with Rattus norvegicus [19].
